# Screens deposited in PubChem BioAssay by several laboratories.
# An excerpt weighted towards active compounds, which were near 9.2% of everything screened.
# ERb SRC1 inh – inhibitors of ERβ-SRC1 coactivator interaction, primary screen, biochemical, TR-FRET, ERβ LBD, SRC-1 peptide; inhibition, % at 25.6 µM; TR-FRET ER-beta LBD / SRC1-Cy5 peptide binding; receptor agonist-loaded with 1 µM estradiol; Estrogen receptor beta (Homo sapiens), Q92731; hit rate 1.3% among 86,000;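 active means compounds whose percent inhibition of the receptor-coactivator binding signal exceeds about 50% in the single-dose screen, limit read from the data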;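 further: 0% = receptor plus peptide wells without compound and 100% = peptide-only wells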
# HUVEC inhibit – inhibitors of HUVEC proliferation, primary screen, cell-based, 384-well; AID 648, 2007; CellTiter-Glo luminescence, 72 h; active compounds read low; hit rate 1.1% among 86,000; viability, % at 10 µM (by protocol);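 active means viability at or below 30%; inactive means viability above 30%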;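 further: 100% = median luminescence of DMSO-only cell control wells on each plate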
# H69AR growth 86K – proliferation blockers of H69AR lung cancer cells, primary screen, cell-based, human, 86K library | H69AR lung tumor viability, ATP luminescence, 72 h; active compounds read low | hit rate 6% among 85,000 | AID 598, 2007 | viability, % at 10 µM;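 active means viability at or below 40%; inactive means viability above 40%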;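 further: multidrug resistant small cell line overexpressing MRP-1 efflux transporter; 100% = mean luminescence of untreated control wells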
# ERa coact inh – ERα–SRC-1 coactivator interaction inhibitors, primary screen, biochemical, TR-FRET, ERα LBD, estradiol-bound; Estrogen receptor (Homo sapiens), P03372; TR-FRET ER-alpha LBD / SRC-1 peptide; inhibition, % at 25.6 µM; hit rate 1.7% among 86,000; in the data active means inhibition above about 50%;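 further: 0% = receptor plus peptide control and 100% = peptide only without receptor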
# Target sequence (P03372 whole entry, looked up, the tested form may be a part): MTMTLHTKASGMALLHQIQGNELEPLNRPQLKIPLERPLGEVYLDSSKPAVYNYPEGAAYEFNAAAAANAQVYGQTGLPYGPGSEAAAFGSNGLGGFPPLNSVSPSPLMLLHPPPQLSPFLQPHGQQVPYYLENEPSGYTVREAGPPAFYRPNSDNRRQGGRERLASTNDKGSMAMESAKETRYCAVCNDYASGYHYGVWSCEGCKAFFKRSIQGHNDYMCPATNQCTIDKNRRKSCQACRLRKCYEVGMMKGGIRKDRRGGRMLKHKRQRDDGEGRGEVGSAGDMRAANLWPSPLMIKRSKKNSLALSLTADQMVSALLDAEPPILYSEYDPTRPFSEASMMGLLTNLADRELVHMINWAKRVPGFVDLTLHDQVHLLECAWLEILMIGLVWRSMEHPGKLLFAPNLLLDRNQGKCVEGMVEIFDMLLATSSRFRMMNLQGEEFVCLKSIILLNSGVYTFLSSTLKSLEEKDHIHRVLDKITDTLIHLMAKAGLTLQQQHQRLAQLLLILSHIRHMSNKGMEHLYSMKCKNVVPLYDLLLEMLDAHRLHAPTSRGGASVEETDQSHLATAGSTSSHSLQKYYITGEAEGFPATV
# Fibroblast inh – antiproliferative effect on LL 47 fibroblasts – human, LL 47 cells, CellTiter-Glo luminescence, primary screen; LL 47 human lung fibroblast viability, ATP luminescence; active compounds read low; viability, % at 10 µM; hit rate 1.1% among 85,000; AID 719, 2007;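 active means viability at or below 50% in the single dose screen; inactive means viability above 50%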;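 further: compound exposure lasted 72 h before the ATP readout; 100% = median luminescence of untreated cell-only wells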
#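 Material: human LL 47 lung fibroblast cells; quantity: 1,150 cells/well; medium: IMEM plus 15% FBS; doses: 0.1% DMSO in all compound wells; timing: overnight attachment after seeding, then 72 h compound exposure at 37 °C; detection: CellTiter-Glo luminescence; measure: % viability of median cell-only signal; controls: cell-only wells, no compound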
# ERa SRC1 pot – enhancers of ERα–SRC-1 coactivator binding, primary screen, biochemical, TR-FRET, ERα LBD, low estradiol; Estrogen receptor (Homo sapiens), P03372; TR-FRET ERalpha-LBD/SRC-Cy5 coactivator binding, 2 h; 100 = basal binding, no effect; coactivator binding (% of control), % at 25.6 µM; hit rate 1.3% among 86,000; in the data active means activity above about 200%;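 further: binding measured in presence of low estradiol as agonist stimulus; 0% = peptide alone without receptor and 100% = receptor with peptide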
# * marks the source's active call; other numbers are inactive results; / = not tested or not shown; [ ] = remark or other dose.
SMILES,ERb SRC1 inh,HUVEC inhibit,H69AR growth 86K,ERa coact inh,Fibroblast inh,ERa SRC1 pot
COc1ccc2oc(C(=O)C3CC3)c(NC(=O)CCCN3C(=O)c4ccccc4C3=O)c2c1,19,86,31*,-2,92,128
O=C(CC1(O)C(=O)N(Cc2ccccc2)c2ccccc21)c1ccc2c(c1)OCO2 (configuration not stated),-16,93,76,-8,100,97
COc1cccc(-n2nnc3c(=O)n(Cc4ccc(Br)cc4)cnc32)c1,34,105,81,52*[fluorescence artefact?],90,354*[fluorescence artefact?]
COc1ccc(OC)c(N(CC(=O)Nc2cccnc2)S(=O)(=O)c2ccc(C)cc2)c1,-6,50,18*,7,59,101
CC1(C)C(=O)N(OCc2ccccc2)C(C)(C)C(=O)N1OCc1ccccc1,1,106,94,-3,97,97
CN(c1ccccc1)c1nc(N2CCCC2)nc(-n2ccnc2)n1,1,90,40*,1,73,89
O=C(NCc1cccnc1)c1cccc2c1C(=O)N(Cc1cccnc1)C2,21,96,104,19,100,71
COc1cc(C2Sc3ccccc3NC3=C2C(=O)OC3)cc(OC)c1OC (configuration not stated),-4,72,14*,4,81,103
CN(C1CCCCC1)S(=O)(=O)c1ccc(Cl)c(C(=O)O)c1,-5,94,116,3,96,87
Cc1cccc(NC(=O)c2cc(NC(=O)c3ccco3)ccc2N2CCCCC2)c1,3,26*,93,-6,84,102
Cc1ccn2c(-c3csc(NCc4ccccc4)n3)c(C)nc2c1,-7,63,22*,-3,85,81
CCOCCCNS(=O)(=O)c1cc(Br)cc2c1N(C(=O)C1CC1)CC2,2,105,87,8,106,96
COc1ccc(-c2nnc3n2N=C(c2ccccc2)CS3)cc1OC,-1,32,54,2,15*,130
N#Cc1cc(C(=O)c2cc(Br)ccc2O)cn(C2CCCCC2)c1=O,2,98,13*,-13,93,92
CCn1c(SCC(=O)NCCc2ccc(F)cc2)nnc1-c1cccs1,-1,80,108,8,104,120
CC1CCN(CCCNC(=O)c2ccc(CSCc3cccc(Cl)c3)o2)CC1,-5,70,70,0,77,83
O=P(CCC(F)(F)F)(CCC(F)(F)F)CCC(F)(F)F,-2,105,101,3,102,109
CCOC(=O)C1=C(N)OC2=C(C(=O)CC(C)(C)C2)C1c1ccco1 (configuration not stated),-1,94,95,3,105,116
CCNc1ccc(Br)cc(C(=O)/C=C/c2ccccc2Cl)c1=O,74*[fluorescence artefact?],7.6*,2.0*,80*,40*,94
CCOc1ccccc1C(=O)Nc1ccc(-c2nnc(-c3ccc(C)cc3)o2)cc1,32,102,99,7,101,96
O=C(NCc1nc2ccccc2[nH]1)c1cccs1,-7,108,98,-6,109,97
CCCn1c2ccc(/C(C)=N\O)cc2c2cc(/C(C)=N/O)ccc21,-17,83,27*,-16,90,122
COc1ccc(Cl)cc1NC(=O)C(C)N1CCN(C/C=C/c2ccccc2)CC1 (configuration not stated),-3,67,40*,1,89,91
COc1cccc(Oc2cnc(N)nc2-c2ccc(OC)cc2O)c1,-4,78,17*,-7,59,92
COc1ccc(-c2nc3c(c(=O)n(C)c(=O)n3C)n2CC2CC(c3ccccc3)=NO2)cc1OC (configuration not stated),-2,75,6.3*,2,103,100
SMILES,ERb SRC1 inh,HUVEC inhibit,H69AR growth 86K,ERa coact inh,Fibroblast inh,ERa SRC1 pot
CCCc1nc2c(sc3nc4c(cc32)COC(C)(C)C4)c(=O)n1Cc1ccco1,36,89,/,18,86,114
O=C(CCl)N(c1ccccc1)c1c[nH]c2ccccc12,-12,6.9*,0.4*,-6,1.7*,108
CCOC(=O)c1ccc(NC(=O)CCc2nc(-c3ccc(C)cc3)no2)cc1,-7,30*,84,-2,95,111
CN(C)c1ccc(NC(=O)CN2C(=O)CC(c3ccccc3)=Nc3ccccc32)cc1,66*[fluorescence artefact?],81,/,93*[fluorescence artefact?],86,38
Cc1nn(-c2ccccc2)c2sc(C(=O)c3c(N)n(C)c(=O)n(C)c3=O)cc12,13,93,74,-11,94,550*
O=c1c2ccccc2nnn1CSc1nnc(-c2ccc3c(c2)OCO3)o1,4,98,103,3,97,121
COc1ccccc1NC(=O)CC1COc2ccccc2O1 (configuration not stated),-9,100,90,-7,96,103
CCc1nnc(NC(=O)C2Cc3ccccc3CN2S(=O)(=O)c2ccc(C)cc2)s1 (configuration not stated),7,96,56,1,99,89
c1ccc(CN2CCN(c3nc(-c4ccccc4)nc(-n4ccnc4)n3)CC2)cc1,-6,65,80,1,84,93
Cc1cc(C)n2c(SCc3ccc(C#N)cc3)nnc2n1,-11,95,87,-5,98,118
Cc1cccc(S(=O)(=O)c2c(N)n(Cc3ccco3)c3nc4ccccc4nc23)c1,61*,82,67,47,84,88
Cc1ccc(C2c3c(-c4ccccc4O)n[nH]c3C(=O)N2Cc2ccncc2)cc1 (configuration not stated),4,49,7.6*,17,57,83
CCn1c2c(c3cc(Br)ccc31)CCC/C2=N\O,1,49,86,-4,84,82
CCOC(=O)c1ccccc1NC(=O)CSc1nc2ccccc2n1CC(=O)N1CCCC1,2,96,70,13,98,101
CC(C)c1ccc(NC(=O)N(CCc2nc3ccccc3[nH]2)C2CCCC2)cc1,-13,44,32*,-2,81,94
C=CCOc1ccccc1/C=c1\sc2nc(=O)c(C)nn2c1=O,38,90,33*,36,98,97
C=CCn1c(Cc2ccc(OC)cc2)nnc1SCc1nc2ccccc2c(=O)[nH]1,-9,89,98,2,102,92
